The source of these data is ChEMBL document CHEMBL1255487, “Preclinical evaluation of the antifolate QN254, 5-chloro- N'6'-(2,5-dimethoxy-benzyl)-quinazoline-2,4,6-triamine, as an antimalarial drug candidate” (Antimicrob Agents Chemother, 2010).

The subject of data set [1] is Plasmodium berghei. The data set can be described thus: Antimalarial activity against Plasmodium berghei ANKA infected in NMRI mice (Mus musculus) assessed as survival rate at 100 mg/kg, perorally administered as single dose. In kind it is functional. The note with it: route oral. An outline of the steps: (§1)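 Infection: 5 female NMRI mice (20–22 g) per group, inoculated intravenously with 0.2 ml of donor blood at 1 × 10^8 parasitized erythrocytes/ml. Oral administration in 0.5% carboxymethyl cellulose. Survival time recorded up to 30 days after infection and averaged per group.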

Data set [2] has as its system Mus musculus. Briefly: Toxicity in NMRI mice (Mus musculus) infected with Plasmodium berghei ANKA at 100 mg/kg, perorally administered as single dose measured up to 30 days postinfection. In kind it is organism-based. The note with it: in vivo, po, 720 h. Details: dose 100 mg/kg, route oral.
Data set [3] concerns Plasmodium berghei. Briefly: Antimalarial activity against Plasmodium berghei ANKA infected in NMRI mice (Mus musculus) assessed as mean survival time at 3 times 30 mg/kg, perorally. In kind it is functional. The note with it: route oral. An outline of the steps: as §1
Data set [4] relates to Plasmodium berghei. The data set can be described thus: Antimalarial activity against Plasmodium berghei ANKA infected in NMRI mice (Mus musculus) assessed as cure rate at 100 mg/kg, perorally administered as single dose measured on […]. In kind it is functional. The note with it: route oral. In a few lines:
(§2)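 Female NMRI mice (20–22 g), 5 per group, infected intravenously with 0.2 ml of 1 × 10^8 parasitized erythrocytes/ml from a fresh donor mouse. Compound suspended in 0.5% carboxymethyl cellulose and given orally. Survival followed to day 30 post-infection; an animal was scored cured if it survived to day 30 without parasites.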

Data set [5] relates to Plasmodium berghei. The data set can be described thus: Antimalarial activity against Plasmodium berghei ANKA infected in perorally dosed NMRI mice (Mus musculus) assessed as reduction in parasitemia administered as single dose measured on day 3 postinfection. In kind it is functional. The note with it: for ED50 / ED90: po, 72 h.
The subject of data set [6] is Plasmodium berghei. The data set can be described thus: Antimalarial activity against Plasmodium berghei ANKA infected in NMRI mice (Mus musculus) assessed as cure rate at 3 times 30 mg/kg, perorally measured […]. In kind it is functional. The note with it: route oral. An outline of the steps: as §2
Data set [7] relates to Plasmodium berghei. The data set can be described thus: Antimalarial activity against Plasmodium berghei ANKA infected in NMRI mice (Mus musculus) assessed as reduction in parasitemia at 100 mg/kg, perorally administered as single dose measured on day 3 postinfection. In kind it is functional. Also on record: scale not given: the % may be the effect or the level left. The note with it: route oral. In a few lines:
(§3)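 P. berghei ANKA given intravenously to groups of 5 female NMRI mice (20–22 g): 0.2 ml of 1 × 10^8 parasitized erythrocytes/ml from a donor mouse. Oral dosing in 0.5% carboxymethyl cellulose. Parasitemia counted by microscopy. Activity is the control-minus-treated parasitemia difference, expressed as percent of untreated controls.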

Data set [8] deals with Plasmodium berghei. The data set can be described thus: Antimalarial activity against Plasmodium berghei ANKA infected in NMRI mice (Mus musculus) assessed as reduction in parasitemia at 3 times 30 mg/kg, perorally measured on day 3 postinfection. In kind it is functional. Details: scale not given: the % may be the effect or the level left. The note with it: route oral. In a few lines:
as §3

Data set [9] concerns Mus musculus. Briefly: Toxicity in NMRI mice (Mus musculus) infected with Plasmodium berghei ANKA at 3 times 30 mg/kg, perorally measured up to 30 days postinfection. In kind it is organism-based. Details: dose 30 mg/kg, route oral. The note with it: in vivo, po, 720 h.
A short description of data set [10]: Binding affinity to recombinant Plasmodium falciparum V1/S DHFR S108N, N51I, C59R, I164L mutant by competitive binding assay. Also on record: species or system V1S.
Data set [11] addresses T1, Dihydrofolate reductase (Homo sapiens, UniProt P00374).
T1 sequence (P00374 whole entry): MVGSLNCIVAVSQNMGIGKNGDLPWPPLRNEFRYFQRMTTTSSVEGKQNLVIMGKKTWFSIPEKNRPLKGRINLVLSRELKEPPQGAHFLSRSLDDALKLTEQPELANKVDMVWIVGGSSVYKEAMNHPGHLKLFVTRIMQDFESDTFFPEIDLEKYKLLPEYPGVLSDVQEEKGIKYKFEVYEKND
Briefly: Binding affinity to human recombinant DHFR expressed in Escherichia coli BL21(DE3) by competitive binding assay.

Data set [12] in a line: Selectivity ratio of Ki for human recombinant DHFR to Ki for wild type Plasmodium falciparum DHFR.
For data set [13], the system named is Plasmodium falciparum. The data set can be described thus: Selectivity ratio of Ki for recombinant Plasmodium falciparum V1/S DHFR S108N, N51I, C59R, I164L mutant to Ki for wild type Plasmodium falciparum DHFR.
A short description of data set [14]: Binding affinity to wild type Plasmodium falciparum DHFR by competitive binding assay.
The test system of data set [15] is Plasmodium falciparum. Briefly: Antimalarial activity against pyrimethamine-resistant Plasmodium falciparum V1/S harboring S108N, N51I, C59R, I164L mutation in DHFR assessed as decrease in parasitaemia. In kind it is functional, organism-based. The note with it: V1S.
Data set [16] deals with Plasmodium falciparum. Briefly: Antimalarial activity against pyrimethamine-resistant Plasmodium falciparum clinical isolate harboring S108N, C59R mutation in DHFR assessed as decrease in parasitaemia. In kind it is functional, organism-based. An outline of the steps: (§4)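 P. falciparum grown in RPMI 1640 with 10% (v/v) human serum, 25 mM bicarbonate, 2 mM glutamine, 25 mM HEPES, 5 nM para-aminobenzoic acid and 23 nM folic acid. Parasites exposed to a concentration series. Read-out is [3H]hypoxanthine incorporation into nucleic acid. IC50 taken from non-linear regression of the dose–response curve.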

The test system of data set [17] is Plasmodium falciparum. Briefly: Antimalarial activity against pyrimethamine-resistant Plasmodium falciparum clinical isolate harboring S108N, N51I mutation in DHFR assessed as decrease in parasitaemia. In kind it is functional, organism-based. An outline of the steps:
as §4

Data set [18] relates to Plasmodium falciparum. Briefly: Antimalarial activity against pyrimethamine-resistant Plasmodium falciparum clinical isolate harboring S108N, N51I, C59R mutation in DHFR assessed as decrease in parasitaemia. In kind it is functional, organism-based. An outline of the steps: as §4

By ED50 is commonly meant the dose that gives a 50% effect, or the effect in half of the subjects. With `CCN(CC)CCCC(C)Nc1ccnc2cc(Cl)ccc12` (stereo unspecified) [CHLOROQUINE], the Survival in data set [1] is 25.5 days; in data set [3], 22.1 days. Further, the Activity in [2] is on record as 0%; in data set [4] it was 0%; in data set [6] it was 0%; in data set [7] it was 89%; in data set [8], 98.8%; in data set [9], 0%. For the same molecule, the inhibition entry in data set [5] is “Dose dependent effect”. Besides, the ED50 in [5] came out at 1.9 mg/kg. In addition, in [5], the ED90 stood at 4.2 mg/kg.
What is called Ki is a measure of affinity in units of concentration, obtained from inhibition or displacement. With `CC1(C)N=C(N)N=C(N)N1OCCCOc1cc(Cl)c(Cl)cc1Cl`, the inhibition constant (Ki) in [10] turned out to be 1.9 nM; in data set [11], 7.7 nM; in [14], 0.5 nM. Moreover, the results for the Ratio Ki in data set [12] and in [13] were 15 and 1.8, respectively.
Regarding `CC1(C)N=C(N)N=C(N)N1c1ccc(Cl)cc1` [CYCLOGUANIL], the Ki in [10] is 454 nM; in [14], 1.51 nM.
Regarding `C[C@H]1[C@H](OC(=O)CCC(=O)O)O[C@@H]2O[C@@]3(C)CC[C@H]4[C@H](C)CC[C@@H]1[C@@]24OO3` [ARTESUNATE], the values for the Survival in data set [1] and in data set [3] were 7 days and 12.2 days, respectively. Moreover, the Activity in data set [2] came out at 0%; in data set [4], 0%; in [6] it was 0%; in [7], 98%; in [8] it was 98.7%; in data set [9] it was 0%. Further, the median effective dose (ED50) in [5] was found to be 5.9 mg/kg. For the same molecule, the ED90 in data set [5] turned out to be 20.5 mg/kg.
What is called IC50 is the point on the concentration scale where inhibition reaches its midpoint. Take `CCc1nc(N)nc(N)c1-c1ccc(Cl)cc1` [PYRIMETHAMINE]: the Ki in [10] was determined as 385 nM; in data set [14], 0.59 nM. The IC50 in data set [15] worked out at 3690 nM; in data set [16] it was 371 nM; in [17] it was 371 nM; in data set [18], 778 nM.
Consider `OC(c1cc(C(F)(F)F)nc2c(C(F)(F)F)cccc12)C1CCCCN1` (stereo unspecified) [MEFLOQUINE], for which the Activity in [2] stood at 0%; in data set [4] it was 0%; in [6], 0%; in [7], 99.6%; in [8] it was 99.8%; in data set [9], 0%. In addition, the Survival in [3] came to 14.3 days.
